One data set deals with Mus musculus. Description: Toxicity in folate-replete diet fed NCR SCID mouse xenografted with human SKOV3 cells expressing RFC/PCFT/FRalpha assessed as body weight loss at 16 mg/kg, iv administered every 4 days on day 3, 7, 11. It is filed as organism-based, SK-OV-3. Particulars: in vivo, 96 h. (In general: A xenograft is tissue or cells of one species grown in another, often human tumour cells in immunodeficient mice.)

The target in data set [1] is T1, Proton-coupled folate transporter (Homo sapiens) (UniProt Q96NT5).
T1 sequence (whole entry): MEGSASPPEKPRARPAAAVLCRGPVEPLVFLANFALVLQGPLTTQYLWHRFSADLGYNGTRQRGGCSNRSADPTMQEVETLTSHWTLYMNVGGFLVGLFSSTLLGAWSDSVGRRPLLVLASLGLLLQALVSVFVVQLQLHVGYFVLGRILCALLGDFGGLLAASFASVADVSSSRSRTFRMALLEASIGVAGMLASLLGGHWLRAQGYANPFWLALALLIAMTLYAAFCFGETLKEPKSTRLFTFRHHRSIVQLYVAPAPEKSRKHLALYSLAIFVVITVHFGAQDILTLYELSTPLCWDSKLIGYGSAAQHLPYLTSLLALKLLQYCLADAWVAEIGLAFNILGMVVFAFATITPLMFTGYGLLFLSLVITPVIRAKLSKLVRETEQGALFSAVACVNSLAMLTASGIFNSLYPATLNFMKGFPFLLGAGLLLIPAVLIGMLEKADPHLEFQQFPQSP
Description: Binding affinity to human PCFT expressed in Chinese hamster R2/PCFT4 cells assessed as cell growth inhibition after 96 hrs by CellTiter-Blue assay in presence of 200 nM folic acid. It is filed as cell-based. A digest of the protocol:
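Human-PCFT-transfected R2 CHO cells, precultured with G418, were plated at ~2500–5000 cells/well across a range of drug concentrations. Medium was folate-free RPMI 1640 (pH 7.2) with 25 nM LCV and 10% dialyzed FBS. Parallel wells received 200 nM folic acid. Incubated up to 96 h, then read with CellTiter Blue fluorescence (ex 560/em 590 nm).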
On the technique in general: Resazurin is reduced to fluorescent resorufin, in cell work by metabolically active cells.

The target of data set [2] is T1, Proton-coupled folate transporter (Homo sapiens). Description: Binding affinity to human PCFT expressed in Chinese hamster R2/PCFT4 cells assessed as intracellular drug level at 0.5 uM at 37 degC at pH 5.5 measured over 5 mins. It is filed as cell-based.
The test system of a further data set is KB. Description: Antiproliferative activity against human KB cells expressing FRalpha/PCFT/RFC assessed as cell growth inhibition after 96 hrs by CellTiter-Blue assay in presence of 200 nM folic acid. It is filed as functional, cell-based.
In data set [3] the target is Folate receptor beta (Homo sapiens) (UniProt P14207). Description: Binding affinity to human FRbeta expressed in Chinese hamster D4 cells assessed as intracellular drug level at 50 nM at 37 degC after 1 hr. It is filed as cell-based. A digest of the protocol:
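D4 CHO cells (human FRβ) were acid-washed at pH 3.5, then given 50 nM [3H]drug in HBSS pH 7.4 at 37 °C for 60 min. A second acid wash removed surface-bound label to give the intracellular fraction. Cells were solubilised in NaOH, and values expressed as pmol/mg protein. Mean ±SEM of three experiments.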

For data set [4], the target named is T2, Trifunctional purine biosynthetic protein adenosine-3 (Homo sapiens) (UniProt P22102).
T2 sequence (whole entry): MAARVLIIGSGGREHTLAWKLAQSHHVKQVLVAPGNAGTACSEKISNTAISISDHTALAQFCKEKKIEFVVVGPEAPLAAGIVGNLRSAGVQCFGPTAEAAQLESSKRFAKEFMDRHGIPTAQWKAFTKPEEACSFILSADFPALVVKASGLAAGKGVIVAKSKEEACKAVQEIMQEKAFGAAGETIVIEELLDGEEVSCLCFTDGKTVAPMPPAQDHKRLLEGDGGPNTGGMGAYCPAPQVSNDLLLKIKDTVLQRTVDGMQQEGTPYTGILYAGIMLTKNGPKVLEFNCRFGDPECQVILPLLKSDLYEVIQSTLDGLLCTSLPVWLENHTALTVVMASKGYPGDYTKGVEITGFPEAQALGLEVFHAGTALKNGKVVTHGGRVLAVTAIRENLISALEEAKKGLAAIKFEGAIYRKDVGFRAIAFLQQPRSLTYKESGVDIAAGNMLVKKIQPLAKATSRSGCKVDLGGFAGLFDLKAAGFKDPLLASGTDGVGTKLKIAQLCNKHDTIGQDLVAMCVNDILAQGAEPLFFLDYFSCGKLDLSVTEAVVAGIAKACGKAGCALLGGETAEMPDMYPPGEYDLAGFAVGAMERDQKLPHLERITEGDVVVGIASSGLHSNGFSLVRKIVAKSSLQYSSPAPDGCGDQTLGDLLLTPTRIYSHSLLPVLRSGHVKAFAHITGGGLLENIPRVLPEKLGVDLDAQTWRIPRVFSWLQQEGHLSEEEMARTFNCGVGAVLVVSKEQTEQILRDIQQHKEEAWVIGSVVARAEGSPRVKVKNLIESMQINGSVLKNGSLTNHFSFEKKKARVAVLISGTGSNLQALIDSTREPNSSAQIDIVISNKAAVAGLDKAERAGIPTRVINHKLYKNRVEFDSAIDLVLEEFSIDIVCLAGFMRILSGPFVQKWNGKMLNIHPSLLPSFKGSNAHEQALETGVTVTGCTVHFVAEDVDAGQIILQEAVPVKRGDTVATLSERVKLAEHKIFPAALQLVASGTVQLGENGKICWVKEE
Description: Inhibition of GARFTase in human KB cells expressing FRalpha/PCFT/RFC assessed as cell growth inhibition after 96 hrs by CellTiter-Blue assay in presence of adenosine. The data set is classed as cell-based.

The test system of data set [5] is R2. Description: Cellular uptake in PCFT-null Chinese hamster R2 cells at 0.5 uM at 37 degC at pH 5.5 measured over 2 mins. It is filed as ADME, cell-based, Cricetulus griseus. Particulars: r2, pH 5.5, 2 min. A digest of the protocol: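 R2/PCFT4 or PCFT-null R2 CHO cells were grown in suspension from spinner flasks. Uptake of 0.5 μM [3H]drug measured over 2 min at 37 °C in MES-buffered saline pH 5.5, with or without 10 μM unlabeled competitor. Uptake was quenched with ice-cold DPBS and cells solubilised in NaOH. Results are pmol/mg protein, mean ±SEM of three experiments.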

For another data set, the system named is SK-OV-3. Description: Antiproliferative activity against human SKOV3 cells after 96 hrs by CellTiter-Blue assay in presence of 200 nM folic acid. The data set is classed as functional, cell-based. As to conditions: SK-OV-3, 96 h. A digest of the protocol: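 IGROV1 and SKOV3 cells plated at ~2500–5000 cells/well in folate-free RPMI 1640 with 10% dialyzed FBS, antibiotics and 2 nM LCV, over a range of drug concentrations, ±200 nM folic acid in parallel. Incubated up to 96 h. Viability read by Cell Titer Blue fluorescence (ex 560/em 590 nm).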

The test system of the next data set is PC43-10. Description: Selectivity ratio of IC50 for human RFC expressed in Chinese hamster PC43-10 cells assessed as cell growth inhibition to IC50 for human PCFT expressed in Chinese hamster R2/PCFT4 cells assessed as cell growth inhibition. It is filed as cell-based.
The subject of data set [6] is R2. Description: Cytotoxicity against PCFT-null Chinese hamster R2 cells assessed as cell growth inhibition after 96 hrs by CellTiter-Blue assay. It is filed as cell-based, Cricetulus griseus. As to conditions: R2, 96 h.

Each structure is given as a SMILES string. Activity calls are given as the source filed them. The rule behind the calls is not given here.

The results in this text go back to ChEMBL document CHEMBL3627626, “6-Substituted Pyrrolo[2,3-d]pyrimidine Thienoyl Regioisomers as Targeted Antifolates for Folate Receptor α and the Proton-Coupled Folate Transporter in Human Tumors” (J Med Chem, 2015).

Sequence of Folate receptor beta (Homo sapiens) (P14207 17-230 limits assumed): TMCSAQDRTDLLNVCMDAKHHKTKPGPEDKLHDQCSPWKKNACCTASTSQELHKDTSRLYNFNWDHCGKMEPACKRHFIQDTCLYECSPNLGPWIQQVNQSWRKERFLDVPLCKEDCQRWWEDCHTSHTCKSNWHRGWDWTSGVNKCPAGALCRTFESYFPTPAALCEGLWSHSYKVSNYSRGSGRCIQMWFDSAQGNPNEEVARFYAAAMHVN

As usually defined, the IC50 is the concentration that inhibits the measured activity by half. With `Nc1nc2[nH]c(CCCc3cc(C(=O)N[C@@H](CCC(=O)O)C(=O)O)cs3)cc2c(=O)[nH]1`, the values for the Activity entry (in the data set with Mus musculus; in data set [3]) were “Non-toxic” and 3.35 pmol/mg, respectively. In addition, the outcome in data set [1] and in data set [2] was Active. Besides, the IC50 in the data set on KB came to 0.105 µM; with SK-OV-3 it was 0.076 µM; in the data set with R2 [6] it was 0.29 µM. Also, the inhibition entry in [4] was “inactive”. Also, the Drug uptake result in the data set with R2 [5] was “Not Active”. The Ratio IC50 in the data set with PC43-10 stood at 29.
